In ChEMBL document CHEMBL1921735, “Antibacterial optimization of 4-aminothiazolyl analogues of the natural product GE2270 A: identification of the cycloalkylcarboxylic acids” (J Med Chem, 2011):
In brackets after ≈: the same amount, converted by molar mass. Activity calls are given as the source filed them.

What was measured:
Staphylococcus aureus [1] = test: Antibacterial activity against methicillin-resistant Staphylococcus aureus isolate A4.018 by CLSI M07-A8 method; assay type: functional
Streptococcus pyogenes = test: Antibacterial activity against Streptococcus pyogenes ATCC BAA-595 by CLSI M07-A8 method; assay type: functional
In short: (§1)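 Broth microdilution MIC run per CLSI M07-A8 (2009).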

Streptococcus pneumoniae = test: Antibacterial activity against Streptococcus pneumoniae by CLSI M07-A8 method; assay type: functional, organism-based; in short: as §1
Enterococcus faecalis = test: Antibacterial activity against Enterococcus faecalis ATCC 29212 by CLSI M07-A8 method; assay type: functional; in short: as §1
Enterococcus faecium = test: Antibacterial activity against Enterococcus faecium 7130724 by CLSI M07-A8 method; assay type: functional; in short: as §1
Staphylococcus aureus [2] = test: Antibacterial activity against GE2270-A-resistant Staphylococcus aureus harboring tufA G258D mutant gene by CLSI M07-A8 method; assay type: functional

SMILES	MIC (Staphylococcus aureus [1]) [µg/mL]	MIC (Streptococcus pyogenes) [µg/mL]	Activity (Streptococcus pneumoniae)	MIC (Enterococcus faecalis) [µg/mL]	MIC (Enterococcus faecium) [µg/mL]	MIC (Staphylococcus aureus [2]) [µg/mL]	Activity (Staphylococcus aureus [2])
CNC(=O)C[C@@H]1NC(=O)c2csc(n2)-c2ccc(-c3nc(NC(=O)O[C@H]4CC[C@@H](C(=O)O)CC4)cs3)nc2-c2csc(n2)-c2csc(n2)[C@H]([C@@H](O)c2ccccc2)NC(=O)CNC(=O)c2nc(sc2COC)[C@H](C(C)C)NC(=O)c2nc1sc2C	0.125 (≈ 0.0987 µM)	1 (≈ 0.79 µM)	Active	0.125 (≈ 0.0987 µM)	0.125 (≈ 0.0987 µM)	–	–
CNC(=O)C[C@@H]1NC(=O)c2csc(n2)-c2ccc(-c3nc(NC(=O)OC(C)(C)C)cs3)nc2-c2csc(n2)-c2csc(n2)[C@H]([C@@H](O)c2ccccc2)NC(=O)CNC(=O)c2nc(sc2COC)[C@H](C(C)C)NC(=O)c2nc1sc2C	> 128	> 128	Active	> 128	> 128	> 32	–
CNC(=O)C[C@@H]1NC(=O)c2csc(n2)-c2ccc(-c3nc(NC(=O)[C@H]4CC[C@@H]4C(=O)O)cs3)nc2-c2csc(n2)-c2csc(n2)[C@H]([C@@H](O)c2ccccc2)NC(=O)CNC(=O)c2nc(sc2COC)[C@H](C(C)C)NC(=O)c2nc1sc2C	0.25 (≈ 0.205 µM)	4 (≈ 3.27 µM)	Active	0.25 (≈ 0.205 µM)	0.5 (≈ 0.409 µM)	–	–
CNC(=O)C[C@@H]1NC(=O)c2csc(n2)-c2ccc(-c3nc(NC(=O)OCCCCCN)cs3)nc2-c2csc(n2)-c2csc(n2)[C@H]([C@@H](O)c2ccccc2)NC(=O)CNC(=O)c2nc(sc2COC)[C@H](C(C)C)NC(=O)c2nc1sc2C	1 (≈ 0.816 µM)	8 (≈ 6.53 µM)	Active	0.5 (≈ 0.408 µM)	0.5 (≈ 0.408 µM)	–	inactive
CNC(=O)C[C@@H]1NC(=O)c2csc(n2)-c2ccc(-c3nc(NS(C)(=O)=O)cs3)nc2-c2csc(n2)-c2csc(n2)[C@H]([C@@H](O)c2ccccc2)NC(=O)CNC(=O)c2nc(sc2COC)[C@H](C(C)C)NC(=O)c2nc1sc2C	2 (≈ 1.7 µM)	> 32	Active	2 (≈ 1.7 µM)	4 (≈ 3.41 µM)	> 32	–
CNC(=O)C[C@@H]1NC(=O)c2csc(n2)-c2ccc(-c3nc(NC(=O)c4ccnc(C(=O)O)c4)cs3)nc2-c2csc(n2)-c2csc(n2)[C@H]([C@@H](O)c2ccccc2)NC(=O)CNC(=O)c2nc(sc2COC)[C@H](C(C)C)NC(=O)c2nc1sc2C	8 (≈ 6.42 µM)	> 32	Active	2 (≈ 1.61 µM)	8 (≈ 6.42 µM)	–	–
CNC(=O)C[C@@H]1NC(=O)c2csc(n2)-c2ccc(-c3nc(C4=N[C@H](C(=O)N5CCC[C@H]5C(N)=O)CO4)cs3)nc2-c2csc(n2)-c2csc(n2)[C@H]([C@@H](O)c2ccccc2)NC(=O)CNC(=O)c2nc(sc2COC)[C@H](C(C)C)NC(=O)c2nc1sc2C	0.25 (≈ 0.194 µM)	1 (≈ 0.775 µM)	Active	0.5 (≈ 0.387 µM)	0.25 (≈ 0.194 µM)	–	–
CNC(=O)C[C@@H]1NC(=O)c2csc(n2)-c2ccc(-c3nc(NC(=O)NCCCC(=O)O)cs3)nc2-c2csc(n2)-c2csc(n2)[C@H]([C@@H](O)c2ccccc2)NC(=O)CNC(=O)c2nc(sc2COC)[C@H](C(C)C)NC(=O)c2nc1sc2C	1 (≈ 0.816 µM)	16 (≈ 13.1 µM)	Active	1 (≈ 0.816 µM)	4 (≈ 3.26 µM)	–	inactive
CNC(=O)C[C@@H]1NC(=O)c2csc(n2)-c2ccc(-c3nc(NC(=O)c4ccc(C(=O)O)cc4)cs3)nc2-c2csc(n2)-c2csc(n2)[C@H]([C@@H](O)c2ccccc2)NC(=O)CNC(=O)c2nc(sc2COC)[C@H](C(C)C)NC(=O)c2nc1sc2C	0.125 (≈ 0.1 µM)	4 (≈ 3.21 µM)	Active	0.125 (≈ 0.1 µM)	0.125 (≈ 0.1 µM)	–	–
CNC(=O)C[C@@H]1NC(=O)c2csc(n2)-c2ccc(-c3nc(NC(=O)OC4CC(C)(C)NC(C)(C)C4)cs3)nc2-c2csc(n2)-c2csc(n2)[C@H]([C@@H](O)c2ccccc2)NC(=O)CNC(=O)c2nc(sc2COC)[C@H](C(C)C)NC(=O)c2nc1sc2C	1 (≈ 0.781 µM)	8 (≈ 6.25 µM)	Active	1 (≈ 0.781 µM)	0.5 (≈ 0.391 µM)	–	inactive
CNC(=O)C[C@@H]1NC(=O)c2csc(n2)-c2ccc(-c3nc(NC(=O)CCCC(=O)O)cs3)nc2-c2csc(n2)-c2csc(n2)[C@H]([C@@H](O)c2ccccc2)NC(=O)CNC(=O)c2nc(sc2COC)[C@H](C(C)C)NC(=O)c2nc1sc2C	0.25 (≈ 0.207 µM)	8 (≈ 6.61 µM)	Active	0.25 (≈ 0.207 µM)	0.5 (≈ 0.413 µM)	–	inactive
CNC(=O)C[C@@H]1NC(=O)c2csc(n2)-c2ccc(-c3nc(NC(=O)OCCN4CCOCC4)cs3)nc2-c2csc(n2)-c2csc(n2)[C@H]([C@@H](O)c2ccccc2)NC(=O)CNC(=O)c2nc(sc2COC)[C@H](C(C)C)NC(=O)c2nc1sc2C	1 (≈ 0.798 µM)	> 32	Active	0.5 (≈ 0.399 µM)	0.5 (≈ 0.399 µM)	–	inactive
CNC(=O)C[C@@H]1NC(=O)c2csc(n2)-c2ccc(-c3nc(NC(=O)CC[C@@H](C)C(=O)O)cs3)nc2-c2csc(n2)-c2csc(n2)[C@H]([C@@H](O)c2ccccc2)NC(=O)CNC(=O)c2nc(sc2COC)[C@H](C(C)C)NC(=O)c2nc1sc2C	0.25 (≈ 0.204 µM)	4 (≈ 3.27 µM)	Active	0.125 (≈ 0.102 µM)	0.25 (≈ 0.204 µM)	–	inactive
CNC(=O)C[C@@H]1NC(=O)c2csc(n2)-c2ccc(-c3nc(NC(=O)OCCC[C@H](N)C(=O)O)cs3)nc2-c2csc(n2)-c2csc(n2)[C@H]([C@@H](O)c2ccccc2)NC(=O)CNC(=O)c2nc(sc2COC)[C@H](C(C)C)NC(=O)c2nc1sc2C	8 (≈ 6.37 µM)	8 (≈ 6.37 µM)	Active	8 (≈ 6.37 µM)	32 (≈ 25.5 µM)	–	inactive
CNC(=O)C[C@@H]1NC(=O)c2csc(n2)-c2ccc(-c3nc(NC(=O)[C@H]4CC[C@@H](C(=O)O)CC4)cs3)nc2-c2csc(n2)-c2csc(n2)[C@H]([C@@H](O)c2ccccc2)NC(=O)CNC(=O)c2nc(sc2COC)[C@H](C(C)C)NC(=O)c2nc1sc2C	0.25 (≈ 0.2 µM)	4 (≈ 3.2 µM)	Active	0.125 (≈ 0.1 µM)	0.25 (≈ 0.2 µM)	–	–
CNC(=O)C[C@@H]1NC(=O)c2csc(n2)-c2ccc(-c3nc(NC(=O)COCC(=O)O)cs3)nc2-c2csc(n2)-c2csc(n2)[C@H]([C@@H](O)c2ccccc2)NC(=O)CNC(=O)c2nc(sc2COC)[C@H](C(C)C)NC(=O)c2nc1sc2C	0.5 (≈ 0.412 µM)	4 (≈ 3.3 µM)	Active	0.5 (≈ 0.412 µM)	2 (≈ 1.65 µM)	–	inactive
CNC(=O)C[C@@H]1NC(=O)c2csc(n2)-c2ccc(-c3nc(NC(=O)NCCC(=O)O)cs3)nc2-c2csc(n2)-c2csc(n2)[C@H]([C@@H](O)c2ccccc2)NC(=O)CNC(=O)c2nc(sc2COC)[C@H](C(C)C)NC(=O)c2nc1sc2C	1 (≈ 0.825 µM)	8 (≈ 6.6 µM)	Active	1 (≈ 0.825 µM)	2 (≈ 1.65 µM)	> 32	–
CNC(=O)C[C@@H]1NC(=O)c2csc(n2)-c2ccc(-c3nc(NS(N)(=O)=O)cs3)nc2-c2csc(n2)-c2csc(n2)[C@H]([C@@H](O)c2ccccc2)NC(=O)CNC(=O)c2nc(sc2COC)[C@H](C(C)C)NC(=O)c2nc1sc2C	4 (≈ 3.4 µM)	> 32	Active	2 (≈ 1.7 µM)	4 (≈ 3.4 µM)	> 32	–
CNC(=O)C[C@@H]1NC(=O)c2csc(n2)-c2ccc(-c3nc(NC(=O)O[C@H]4C[C@H](C(=O)O)C4)cs3)nc2-c2csc(n2)-c2csc(n2)[C@H]([C@@H](O)c2ccccc2)NC(=O)CNC(=O)c2nc(sc2COC)[C@H](C(C)C)NC(=O)c2nc1sc2C	0.125 (≈ 0.101 µM)	2 (≈ 1.61 µM)	Active	0.06 (≈ 0.0484 µM)	0.06 (≈ 0.0484 µM)	–	–
CNC(=O)C[C@@H]1NC(=O)c2csc(n2)-c2ccc(-c3nc(NC(=O)OCCCN)cs3)nc2-c2csc(n2)-c2csc(n2)[C@H]([C@@H](O)c2ccccc2)NC(=O)CNC(=O)c2nc(sc2COC)[C@H](C(C)C)NC(=O)c2nc1sc2C	1 (≈ 0.835 µM)	16 (≈ 13.4 µM)	Active	1 (≈ 0.835 µM)	1 (≈ 0.835 µM)	–	inactive
CNC(=O)C[C@@H]1NC(=O)c2csc(n2)-c2ccc(-c3nc(NC(=O)O[C@H]4C[C@@H](C(=O)O)C[C@@H]4N)cs3)nc2-c2csc(n2)-c2csc(n2)[C@H]([C@@H](O)c2ccccc2)NC(=O)CNC(=O)c2nc(sc2COC)[C@H](C(C)C)NC(=O)c2nc1sc2C	2 (≈ 1.58 µM)	2 (≈ 1.58 µM)	Active	1 (≈ 0.789 µM)	4 (≈ 3.16 µM)	–	–
CNC(=O)C[C@@H]1NC(=O)c2csc(n2)-c2ccc(-c3nc(NC(=O)C45CCC(C(=O)O)(CC4)CC5)cs3)nc2-c2csc(n2)-c2csc(n2)[C@H]([C@@H](O)c2ccccc2)NC(=O)CNC(=O)c2nc(sc2COC)[C@H](C(C)C)NC(=O)c2nc1sc2C	0.25 (≈ 0.196 µM)	4 (≈ 3.13 µM)	Active	0.125 (≈ 0.0979 µM)	0.25 (≈ 0.196 µM)	–	–
CNC(=O)C[C@@H]1NC(=O)c2csc(n2)-c2ccc(-c3nc(NC(=O)[C@H]4CC[C@@H](C(=O)O)C4)cs3)nc2-c2csc(n2)-c2csc(n2)[C@H]([C@@H](O)c2ccccc2)NC(=O)CNC(=O)c2nc(sc2COC)[C@H](C(C)C)NC(=O)c2nc1sc2C	0.25 (≈ 0.202 µM)	4 (≈ 3.23 µM)	Active	0.25 (≈ 0.202 µM)	0.25 (≈ 0.202 µM)	–	–
CNC(=O)C[C@@H]1NC(=O)c2csc(n2)-c2ccc(-c3nc(NC(=O)c4ccc(C(=O)O)nc4)cs3)nc2-c2csc(n2)-c2csc(n2)[C@H]([C@@H](O)c2ccccc2)NC(=O)CNC(=O)c2nc(sc2COC)[C@H](C(C)C)NC(=O)c2nc1sc2C	4 (≈ 3.21 µM)	> 32	Active	4 (≈ 3.21 µM)	8 (≈ 6.42 µM)	–	–
